Screening results from PubChem BioAssay.
NTR1 ag: activates human neurotensin receptor 1. P30989. NTR1-U2OS beta-arrestin-GFP spot imaging, agonist mode. 330,000 compounds, 0.17% hits. activation, % at 20 µM;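 active = activation at or above 40% of the spot to cytoplasm intensity ratio, with at least 20 cells analyzed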;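 note: 0% = DMSO without peptide and 100% = 100 nM NTR1 peptide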
sPLA2-III inh: Blocks human group III sPLA2 activity; Q9NZ20; QFRET BODIPY PC-A2 liposome hydrolysis, fluorescence; inhibition, % at 12.2 µM; 370,000 compounds, 0.56% hits;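 active = inhibition above mean plus 3 SD of compounds lying within the high and low control bounds, cut at about 19% in these data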;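 note: 0% = median of test compound wells and 100% = no enzyme DMSO wells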
Granule exo inh: blocks lytic granule exocytosis; inhibition, % at 10 µM; 360,000 compounds, 0.66% hits; AID 651702; TALL-104 LAMP-1 surface exposure, flow cytometry; cells stimulated with thapsigargin and PMA;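 active = inhibition above about 55%, limit read from the data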
MC4R ag barr: activates human MC4R beta-arrestin recruitment | U2OS MC4R beta-arrestin complementation, luminescence; percent of melanotan II response, DMSO zero | activation, % at 8.9 µM | 360,000 compounds, 0.98% hits;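 active = activation above a per-plate cutoff, the mean activation of sample wells on that plate plus 3 SD, cut at about 8% in these data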
Target sequence (P32245 whole entry, looked up): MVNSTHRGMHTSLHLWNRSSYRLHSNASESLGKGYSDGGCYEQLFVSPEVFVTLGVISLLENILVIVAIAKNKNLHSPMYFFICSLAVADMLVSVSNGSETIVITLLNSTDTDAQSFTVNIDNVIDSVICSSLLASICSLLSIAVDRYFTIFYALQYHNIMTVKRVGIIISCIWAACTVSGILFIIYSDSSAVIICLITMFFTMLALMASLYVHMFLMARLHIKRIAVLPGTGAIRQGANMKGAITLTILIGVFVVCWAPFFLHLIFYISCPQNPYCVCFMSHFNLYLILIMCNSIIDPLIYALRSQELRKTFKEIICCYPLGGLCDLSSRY
MC4R antag cAMP: human MC4R antagonism in cAMP assay. P32245. MC4R-expressing cells, MTII-stimulated cAMP, LANCE TR-FRET. inhibition, % at 6.5 µM. 360,000 compounds, 0.48% hits;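 active = inhibition above its plate's cutoff, the mean of tested wells on that plate plus 3 SD, cut at about 29% in these data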;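 note: 0% = Melanotan II alone and 100% = Melanotan II plus saturating MCL0020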
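System – human MC4R-expressing U2OS cells · Also added – Melanotan II · Dosing – one concentration, 6.5 µM nominal · Timing – 30-min compound, 1-h challenge, 1-h detection, room temperature · Measured by – Eu-cAMP/anti-cAMP TR-FRET, emission 671 nm · Replicates – singlicate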
A1 inh: inhibitors of the anti-apoptotic protein A1, read as caspase activation; MEF A1-2A-BIM cells, Caspase-Glo 3/7 luminescence, 3 h; percent of clofoctol response, vehicle zero; caspase activation, % (concentration not given with the values); 330,000 compounds, 0.066% hits; AID 2462;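 active = over half of replicate activation scores above 10%, or exactly half above 10 with the replicate mean above 10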
Exocytosis CP01: lytic granule exocytosis inhibition. shares compounds with Granule exo inh. TALL-104 cells, LAMP-1 externalization, flow cytometry; stimulated with PMA plus thapsigargin. AID 651954. inhibition, % at 10 µM. 1,500 compounds, 11% hits; in the data active = inhibition above about 60%;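 note: 0% = stimulated vehicle wells and 100% = unstimulated wells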
Numbers without * were called inactive. This is a sample that favours compounds with a hit; in the whole collection about 2.5% have one here.

How did CCc1ccc(NCc2ccc(OC)c(Cn3ccnc3)c2)cc1 do in these assays?
NTR1 ag: -1; sPLA2-III inh: -39; Granule exo inh: 58*; MC4R ag barr: 1; MC4R antag cAMP: 0; A1 inh: 0; Exocytosis CP01: -13

Results for COc1ccc(NC(=O)C2CCN(C(=O)C3CC(=O)N(c4ccc(C)cc4)C3)CC2)c(OC)c1 (stereo unspecified) ?
NTR1 ag: 0; sPLA2-III inh: -2; Granule exo inh: 69*; MC4R ag barr: -1; MC4R antag cAMP: 14; A1 inh: 0; Exocytosis CP01: -14

How did CCOC(=O)C1CSCCS(=O)(=O)N1Cc1ccc(F)cc1F (stereo unspecified) do in these assays?
sPLA2-III inh: 10

What do the screens show for `Fc1ccc(CN2CCN(c3ncnc4scc(-c5ccccc5)c34)CC2)cc1`?
NTR1 ag: 12; sPLA2-III inh: -7; Granule exo inh: 74*; MC4R ag barr: 5; MC4R antag cAMP: 5; A1 inh: 0; Exocytosis CP01: -5

Results for CCOC(=O)[C@@]12CCCC=C1N(CCc1ccc(Cl)cc1)C(=O)[C@H]2CC(=O)NCc1ccc(C)o1 ?
sPLA2-III inh: -17

What do the screens show for `CCOC(=O)C(=Cc1ccc(OCc2ccc([N+](=O)[O-])cc2)c(OC)c1)C(=O)OCC`?
NTR1 ag: 21; sPLA2-III inh: 0; Granule exo inh: -2; MC4R ag barr: 0; MC4R antag cAMP: 27; A1 inh: 3

How did Cc1ccc(C(=O)NCC(=O)OCC(=O)Nc2cc(S(=O)(=O)N3CCOCC3)ccc2C)cc1 do in these assays?
NTR1 ag: 1; sPLA2-III inh: 16; Granule exo inh: -5; MC4R ag barr: -1; MC4R antag cAMP: 15; A1 inh: -1

What do the screens show for `O=C(Nc1ccc(NC(=O)c2cccs2)c(Cl)c1)c1ccco1`?
NTR1 ag: -1; sPLA2-III inh: -4; Granule exo inh: -1; MC4R ag barr: -1; MC4R antag cAMP: -7; A1 inh: 0

Results for Cc1ccc(S(=O)(=O)N2CCN(C(=S)NCc3ccc4c(c3)OCO4)CC2)cc1 ?
NTR1 ag: 3; sPLA2-III inh: -32; Granule exo inh: 75*; MC4R ag barr: 0; MC4R antag cAMP: -2; A1 inh: 1; Exocytosis CP01: -4

What do the screens show for `COC(=O)C1=C(C)N(Cc2ccc(C(F)(F)F)cc2)C(=NCc2ccccc2)NC1c1ccc(Cl)cc1` (stereo unspecified)?
sPLA2-III inh: 2

How did CN[C@H]1C[C@@H](c2ccccc2Br)N(C(C)=O)C[C@H]1CO do in these assays?
sPLA2-III inh: 0

What do the screens show for `Cc1ccc(Nc2ccccc2)cc1`?
NTR1 ag: 0; sPLA2-III inh: 3; Granule exo inh: 1; MC4R ag barr: 3; MC4R antag cAMP: 6; A1 inh: 0

Results for Cc1ccc2nc(C)c(CN3CCN(c4ccc([N+](=O)[O-])cc4Cl)CC3)n2c1 ?
NTR1 ag: 0; sPLA2-III inh: -1; Granule exo inh: 72*; MC4R ag barr: 0; MC4R antag cAMP: -14; A1 inh: 0; Exocytosis CP01: -12

Results for O=C(CSc1nc2ccccc2nc1N1CCCC1)N1CCN(C(c2ccccc2)c2ccccc2)CC1 ?
sPLA2-III inh: 4

Results for CNCc1ccccc1Sc1ccc(O)c(O)c1 ?
sPLA2-III inh: 4; Granule exo inh: 82*; MC4R ag barr: -2; MC4R antag cAMP: -9; A1 inh: 0; Exocytosis CP01: 29

What do the screens show for `CCOc1cccc(CN2CCCC(N3CCc4ccccc4C3)C2)c1O` (stereo unspecified)?
NTR1 ag: 0; sPLA2-III inh: -6; Granule exo inh: -2; MC4R ag barr: 0; MC4R antag cAMP: 8; A1 inh: 0

How did COc1ccccc1-c1ccc(OCCCN2CCC(C(O)(c3ccccc3)c3ccccc3)CC2)cc1 do in these assays?
sPLA2-III inh: -12

How did COc1ccc(CC(=O)NCC2CCCN(Cc3ccc(F)c(OC)c3)C2)cc1 (stereo unspecified) do in these assays?
NTR1 ag: -2; sPLA2-III inh: 0; Granule exo inh: 59*; MC4R ag barr: 1; MC4R antag cAMP: 4; A1 inh: 0; Exocytosis CP01: -14

Results for COc1ccc(N(CC(=O)NCCOc2ccccc2)S(=O)(=O)c2ccc(C)cc2)cc1 ?
NTR1 ag: 3; sPLA2-III inh: -5; Granule exo inh: 78*; MC4R ag barr: 1; MC4R antag cAMP: 2; A1 inh: -1; Exocytosis CP01: -12

Results for CCN(c1ccccc1)S(=O)(=O)c1ccc(C(=O)N(CCCN(C)C)c2nc3cc4c(cc3s2)OCO4)cc1 ?
NTR1 ag: 22; sPLA2-III inh: -9; Granule exo inh: 70*; MC4R ag barr: 0; MC4R antag cAMP: 10; A1 inh: 0; Exocytosis CP01: 3

Results for COc1ccccc1-c1sc2cc3c(cc2c1C#Cc1cncn1C)OCO3 ?
NTR1 ag: 13; sPLA2-III inh: -11; Granule exo inh: 21; MC4R ag barr: 0; MC4R antag cAMP: 11; A1 inh: -1

Results for COc1cc(OC)cc(C(=O)NCCNc2nc3cc(C)cc(C)c3cc2C#N)c1 ?
NTR1 ag: 1; sPLA2-III inh: -3; Granule exo inh: 61*; MC4R ag barr: 2; MC4R antag cAMP: 4; A1 inh: 0; Exocytosis CP01: -10

Results for Cc1ccc(-n2c(SCC(=O)Nc3ccc(Cl)cc3)nc(O)cc2=O)cc1 ?
NTR1 ag: 1; sPLA2-III inh: 7; Granule exo inh: 0; MC4R ag barr: -2; MC4R antag cAMP: 2; A1 inh: 0

How did Cc1ccc(C(=O)Nc2ccc(N3CCCCC3)cc2)cc1 do in these assays?
NTR1 ag: 1; sPLA2-III inh: 8; Granule exo inh: -5; MC4R ag barr: 5; MC4R antag cAMP: 4; A1 inh: -1

Results for O=C(COC(=O)c1ccccc1O)Nc1cc(S(=O)(=O)N2CCCCCC2)ccc1Cl ?
NTR1 ag: 5; sPLA2-III inh: 4; Granule exo inh: 0; MC4R ag barr: 1; MC4R antag cAMP: 3; A1 inh: -1
